Compound activity deposited in PubChem by The Scripps Research Institute Molecular Screening Center.
TDP2 absorb – blocks human TDP2 phosphodiesterase activity; recombinant TDP2, T5PNP hydrolysis, p-nitrophenol absorbance 415 nm; inhibition, % at 12.8 µM; hit rate 0.34% among 370,000; AID 720702;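 active means inhibition above the mean of all tested compounds plus 3 SD, set per campaign, cut at about 25% in these data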;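 further: 0% = DMSO with enzyme and 100% = buffer with substrate but no TDP2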
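Material: recombinant human TDP2; quantity: TDP2 enzyme at 120 nM final; medium: Tris-HCl pH 7.5 with MgCl2; compound: single concentration, 12.8 µM nominal, with 1% DMSO; incubation: 2 h enzyme incubation at 37 °C; signal: epi absorbance; measure: percent inhibition; benchmarks: high control without enzyme, low control DMSO plus TDP2; repeats: singlicate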
Rin1-Abl PPI inh – blocks binding of human Rin1 to Abl; P00519+Q13671; TR-FRET Rin1/Abl binding, biochemical; inhibition, % at 7.35 µM; hit rate 0.4% among 360,000; in the data active means inhibition above about 5%, passing the limit was not always enough
MBD2 inh – blocks human MBD2 binding to methylated DNA. TR-FRET, MBD2 binding to methylated oligonucleotide. inhibition, % at 4.4 µM. Q9UBB5. AID 686964. hit rate 0.31% among 370,000; in the data active means inhibition above about 13%
UHRF1 binding – human UHRF1 methylated DNA binding inhibitors | Q96T88 | hit rate 0.75% among 370,000 | inhibition, % at 4.4 µM | UHRF1 binding to methylated oligo, TR-FRET | AID 687016; in the data active means inhibition above about 21%;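 further: UHRF1 SRA domain binding a hemimethylated CpG hairpin DNA probe; 0% = median of test compound wells and 100% = reference inhibitor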
LEDGF integ inh – blocks HIV-1 LEDGF/p75-dependent DNA integration; TR-FRET IN-LEDGF/p75 DNA integration, Eu/Cy5; inhibition, % at 3.7 µM; hit rate 0.64% among 370,000; AID 743269;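 active means inhibition above the screen-wide mean plus 3 SD, cut at about 13% in these data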;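 further: signal is the Cy5 over europium emission ratio at 671 and 618 nm; 0% = plate median of compound wells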
Rin1 Abl conf – confirmation of inhibitors of human Rin1-Abl interaction; shares compounds with Rin1-Abl PPI inh; TR-FRET Rin1-Abl binding, purified proteins; inhibition, % at 7.35 µM; hit rate 49% among 1,300; AID 602124
GFP quench – counter-screen for Rin1-Abl inhibitors: GFP fluorescence quenchers; hit rate 8.5% among 1,300; inhibitors/quenchers counterscreen; shares compounds with Rin1-Abl PPI inh; inhibition, % at 6.75 µM; AID 602125;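 further: ABL1-eGFP fusion protein alone without its partner RIN1-SBP; 0% = protein with vehicle and 100% = wells lacking protein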
* marks the source's active call; other numbers are inactive results. Shown are actives, neighbours in structure and some others; about 1.9% of the full set was active somewhere. Unless noted, no stated cut-off is given here; in the data, active means inhibition above about 6.5%; inactive means the rest.

What do the screens show for `C=C1C(=O)OC2CC(C)C3C=CC(=O)C3(C)C(O)C12` (configuration not stated)?
Rin1-Abl PPI inh: 3

What do the screens show for `COC(=O)C1=C(c2ccc(F)cc2OCc2ccccc2)C[C@@H]2CC[C@H]1N2C(=O)NCc1ccc([N+](=O)[O-])cc1`?
TDP2 absorb: -3; Rin1-Abl PPI inh: 1; MBD2 inh: 0; UHRF1 binding: -4; LEDGF integ inh: -1

How did CCn1nc(-c2ccccc2)nc2c(=O)n(C)c(=O)nc1-2 do in these assays?
Rin1-Abl PPI inh: 27*

How did COc1ccc2c(c1O)-c1c(OC)c(OC)cc3c1[C@H](C2)N(C)CC3 do in these assays?
TDP2 absorb: -11; Rin1-Abl PPI inh: 1; MBD2 inh: -1; UHRF1 binding: -1; LEDGF integ inh: -1

Results for COC(=O)C1=C(c2ccc(S(C)(=O)=O)cc2)C[C@@H]2CC[C@H]1N2C(=O)N1CCOCC1 ?
TDP2 absorb: 11; Rin1-Abl PPI inh: 1; MBD2 inh: 2; UHRF1 binding: 3; LEDGF integ inh: 2

What do the screens show for `CCCc1c(C)nc(-c2ccc(C)cc2)nc1OC(=O)N(C)C`?
TDP2 absorb: -4; Rin1-Abl PPI inh: -2; MBD2 inh: -4; UHRF1 binding: -2; LEDGF integ inh: -3

What do the screens show for `Cn1c(O)c(C=NC2CCN(Cc3ccccc3)CC2)c(=O)n(C)c1=O`?
TDP2 absorb: 13; Rin1-Abl PPI inh: -3; MBD2 inh: -2; UHRF1 binding: -2; LEDGF integ inh: 2

How did Cc1cc(/C=C2\C(=O)NC(=O)N(Cc3ccccc3Cl)C2=O)c(C)n1-c1ccc(C(=O)O)cc1 do in these assays?
TDP2 absorb: 5; Rin1-Abl PPI inh: -1; MBD2 inh: 10; UHRF1 binding: 22*; LEDGF integ inh: 10

How did CC(C)CCP(=O)(O)O do in these assays?
TDP2 absorb: 6; MBD2 inh: 2; UHRF1 binding: -4; LEDGF integ inh: 2

Results for CC1(C)NCCN2C(=O)CSC21 (configuration not stated) ?
TDP2 absorb: -23; Rin1-Abl PPI inh: 2; MBD2 inh: -4; UHRF1 binding: 2; LEDGF integ inh: -3

What do the screens show for `CC(Cc1ccccc1)NCc1ccccc1O` (configuration not stated)?
TDP2 absorb: 6; Rin1-Abl PPI inh: 1; MBD2 inh: 3; UHRF1 binding: 35*; LEDGF integ inh: -4

How did Nc1c2c(nc3sc4c(c13)CCCC4)CCCC2 do in these assays?
TDP2 absorb: 0; Rin1-Abl PPI inh: 0; MBD2 inh: 9; UHRF1 binding: 29*; LEDGF integ inh: 2

What do the screens show for `CN1CCCC2c3ccccc3CCC21` (configuration not stated)?
TDP2 absorb: -3; Rin1-Abl PPI inh: -1; MBD2 inh: -3; UHRF1 binding: 22*; LEDGF integ inh: -1

Results for Cc1ccc(CNCCc2ccccc2F)cc1 ?
TDP2 absorb: -7; Rin1-Abl PPI inh: -1; MBD2 inh: 10; UHRF1 binding: 25*; LEDGF integ inh: 2

Results for C[C@]12CC[C@H](O)CC1=CC(=O)C1C2CC[C@]2(C)C(=O)CCC12 (some centres not stated) ?
TDP2 absorb: -16; Rin1-Abl PPI inh: 13*; MBD2 inh: 2; UHRF1 binding: 5; LEDGF integ inh: 3; Rin1 Abl conf: 6; GFP quench: -1

What do the screens show for `CN1C(=O)C(c2ccc([N+](=O)[O-])cc2[N+](=O)[O-])C(=O)N(C)C1=O`?
TDP2 absorb: -6; Rin1-Abl PPI inh: 1; MBD2 inh: -1; UHRF1 binding: 21*; LEDGF integ inh: -2

Results for Brc1ccc(Oc2cc(Br)c(Br)cc2Br)c(Br)c1 ?
TDP2 absorb: -11; Rin1-Abl PPI inh: 8.2*; MBD2 inh: -3; UHRF1 binding: -1; LEDGF integ inh: 4; Rin1 Abl conf: 13*; GFP quench: -2

How did CCN(CC)c1ccc(CNCCc2ccccc2F)cc1 do in these assays?
TDP2 absorb: -7; Rin1-Abl PPI inh: 1; MBD2 inh: -3; UHRF1 binding: 0; LEDGF integ inh: 0

Results for COc1cccc(C(=O)C2CN(C)CC2c2ccc(Cl)cc2)c1 (configuration not stated) ?
TDP2 absorb: 4; Rin1-Abl PPI inh: -3; MBD2 inh: 2; UHRF1 binding: 70*; LEDGF integ inh: 1

What do the screens show for `N#CC1c2ccccc2-n2nncc2CN1S(=O)(=O)c1ccccc1` (configuration not stated)?
TDP2 absorb: -14; Rin1-Abl PPI inh: 10*; MBD2 inh: -5; UHRF1 binding: 0; LEDGF integ inh: 1; Rin1 Abl conf: 3; GFP quench: 0

Results for COc1ccc(CCNCc2ccc(C)s2)cc1OC ?
TDP2 absorb: -2; Rin1-Abl PPI inh: 0; MBD2 inh: 2; UHRF1 binding: 2; LEDGF integ inh: 2

How did COC(=O)C1=C(c2ccc(F)cc2OCc2ccccc2)C[C@@H]2CC[C@H]1N2C(=O)NCc1ccccc1Br do in these assays?
TDP2 absorb: -7; Rin1-Abl PPI inh: 5; MBD2 inh: 2; UHRF1 binding: 1; LEDGF integ inh: 0

Results for O=C1CC=C2C3CC4N(CCC45c4cc(O)c(O)cc4N1C25)CC3=CCBr (configuration not stated) ?
TDP2 absorb: 6; Rin1-Abl PPI inh: 31*; MBD2 inh: 15*; UHRF1 binding: 31*; LEDGF integ inh: 62*

Results for O=C1NC(=O)N(Cc2ccccc2)C(=O)/C1=C\C=C\c1ccco1 ?
TDP2 absorb: -20; Rin1-Abl PPI inh: 2; MBD2 inh: 0; UHRF1 binding: 28*; LEDGF integ inh: 2

What do the screens show for `C#CCN[C@H](C)Cc1ccccc1`?
TDP2 absorb: -4; Rin1-Abl PPI inh: 2; MBD2 inh: 1; UHRF1 binding: 0; LEDGF integ inh: 0

Results for CCCN(CCC)C1Cc2cc(OC)c(OC)cc2C1 ?
TDP2 absorb: 5; Rin1-Abl PPI inh: 1; MBD2 inh: -1; UHRF1 binding: -1; LEDGF integ inh: 1

How did C=CCN1C(=O)NC(=O)/C(=C/C=C/c2ccccc2)C1=O do in these assays?
TDP2 absorb: 4; Rin1-Abl PPI inh: -5; MBD2 inh: -2; UHRF1 binding: -2; LEDGF integ inh: -4

What do the screens show for `COc1ccc(C(=O)C2CN(C)CC2c2ccc(Cl)cc2)cc1` (configuration not stated)?
TDP2 absorb: -6; Rin1-Abl PPI inh: 0; MBD2 inh: 5; UHRF1 binding: 3; LEDGF integ inh: 0

Results for NC(=O)C1(N2CCCCC2)CCN(Cc2ccccc2)CC1 ?
TDP2 absorb: 3; Rin1-Abl PPI inh: 7.9*; MBD2 inh: 2; UHRF1 binding: 2; LEDGF integ inh: 4; Rin1 Abl conf: 0; GFP quench: 0

What do the screens show for `Nc1c(C(=O)NC2CCCC2)c2nc3ccccc3nc2n1CC1CCCO1` (configuration not stated)?
TDP2 absorb: 6; Rin1-Abl PPI inh: 19*; MBD2 inh: -1; UHRF1 binding: 3; LEDGF integ inh: 2; Rin1 Abl conf: 1; GFP quench: 1

How did Cc1ccc(-n2c(C)cc(/C=C3/C(=O)NC(=O)N(Cc4ccco4)C3=O)c2C)cc1 do in these assays?
TDP2 absorb: 0; Rin1-Abl PPI inh: 3; MBD2 inh: 3; UHRF1 binding: 10; LEDGF integ inh: 28*
